In ChEMBL document CHEMBL5030567, “Macrocyclic Inhibitors of HGF-Activating Serine Proteases Overcome Resistance to Receptor Tyrosine Kinase Inhibitors and Block Lung Cancer Progression” (J Med Chem, 2021):
Activity calls are given as the source filed them. The calls are words filed in the database; no cut-off is given here. Numbered stars: 1 amine (or outer) side, 2 acyl side, 3 side chain; on linkers, the order of the positions; unused ones are H or OH. Square brackets hold non-standard residues; d marks the D form. Peptide text beside a SMILES is read from it. X1 = N=C(N)NCCC[C@H](N[*:1])C(=O)c1nc2ccc(C(=O)[*:2])cc2s1

What was measured:
[1] = Toxicity in NSG mouse assessed as body weight loss at 20 to 100 mg/kg, ip administered for 7 days; assay type: organism-based; conditions: in vivo, dose 20-100 mg/kg, time 7 day
Serine protease hepsin [2] = molecular target: T1, Serine protease hepsin (Homo sapiens, UniProt P05981); assay: Inhibition of recombinant human C-terminal 10-His tagged hepsin (Arg45 to Leu417) expressed in mouse myeloma cells using Boc-QAR-AMC as substrate preincubated for 30 mins followed by substrate addition by fluorescence based assay; assay type: single protein
Method in brief: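 Inhibitor in 11-point serial dilution (0-20 µM final, 2% DMSO) pre-incubated 30 min at room temperature with enzyme in TNC buffer (25 mM Tris, 150 mM NaCl, 5 mM CaCl2, 0.01% Triton X-100, pH 8). […] Hepsin activated beforehand 24 h at 37°C. Fluorescence ex 380/em 460 nm kinetic; four-parameter fit of velocities; mean of three experiments.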

Coagulation factor X = Coagulation factor X (Homo sapiens, UniProt P00742); assay: Inhibition of recombinant C-terminal 10His-tagged human coagulation factor 10a (Leu24 to Lys488 residues) expressed in baculovirus infected Sf9 insect cells using Bz-Ile-Glu-Gly-Arg-pNA as substrate preincubated for 30 mins followed by substrate addition by chromogenic assay
NCI-H596 = assay: Inhibition of pro-HGF stimulated cell growth in human H596 cells at 10 uM by ELISA; assay type: functional, cell-based
[3] = molecular target: T2, Suppressor of tumorigenicity 14 protein (Homo sapiens) (UniProt Q9Y5Y6); assay: Inhibition of recombinant human N-terminal met-His6-tagged matriptase catalytic domain (Gly596 to Val855 residues) expressed in Escherichia coli mediated pro-HGF activation preincubated for 30 mins followed by pro-HGF addition and measured after 1 hr by immunoblotting analysis
T2 sequence (whole entry): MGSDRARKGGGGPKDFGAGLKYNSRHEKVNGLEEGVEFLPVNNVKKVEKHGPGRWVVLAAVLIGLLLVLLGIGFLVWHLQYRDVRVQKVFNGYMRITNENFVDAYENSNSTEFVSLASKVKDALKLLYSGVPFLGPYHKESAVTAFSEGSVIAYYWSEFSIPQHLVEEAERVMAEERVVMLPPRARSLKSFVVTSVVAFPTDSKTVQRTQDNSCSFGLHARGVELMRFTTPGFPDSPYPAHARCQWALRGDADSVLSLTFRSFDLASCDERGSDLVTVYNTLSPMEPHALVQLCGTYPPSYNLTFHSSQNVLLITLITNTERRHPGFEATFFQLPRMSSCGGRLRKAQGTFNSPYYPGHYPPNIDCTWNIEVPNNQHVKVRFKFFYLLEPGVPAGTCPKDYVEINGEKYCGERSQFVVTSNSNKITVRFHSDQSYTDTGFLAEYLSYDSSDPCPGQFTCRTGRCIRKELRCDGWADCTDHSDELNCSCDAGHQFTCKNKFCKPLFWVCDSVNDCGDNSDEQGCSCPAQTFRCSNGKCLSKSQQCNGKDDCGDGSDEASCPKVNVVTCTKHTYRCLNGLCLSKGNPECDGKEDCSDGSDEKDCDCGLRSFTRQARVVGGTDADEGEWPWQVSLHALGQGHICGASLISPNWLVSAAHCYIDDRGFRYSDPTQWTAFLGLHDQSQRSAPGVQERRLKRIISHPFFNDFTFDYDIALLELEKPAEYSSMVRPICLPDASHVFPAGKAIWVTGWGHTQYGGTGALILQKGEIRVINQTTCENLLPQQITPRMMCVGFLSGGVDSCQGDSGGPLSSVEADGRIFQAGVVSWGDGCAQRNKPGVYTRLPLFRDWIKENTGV
Method in brief: (§1)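 Recombinant pro-HGF (10 ng) incubated one hour with matriptase (1 nM), hepsin (10 nM) or HGFA (5 nM), with or without inhibitor. Processing detected by immunoblot with a polyclonal antibody recognizing pro-HGF and the HGF alpha and beta chains; active HGF served as positive control.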

[4] = Stability in mouse liver microsomes assessed as half life; assay type: ADME, Microsome
Prothrombin = Prothrombin (Homo sapiens, UniProt P00734); assay: Inhibition of recombinant thrombin (unknown origin) using D-Phe-Pip-Arg-pNA as substrate preincubated for 30 mins followed by substrate addition by chromogenic assay
Serine protease hepsin [5] = molecular target: T1, Serine protease hepsin; assay: Inhibition of recombinant human C-terminal 10-His tagged hepsin (Arg45 to Leu417) expressed in mouse myeloma cells mediated pro-HGF activation preincubated for 30 mins followed by pro-HGF addition and measured after 1 hr by immunoblotting analysis; method in brief: as §1

Structure (SMILES): CC(=O)N[C@@H](CO)C(=O)N[C@@H](CCCCN)C(=O)N[C@@H](CC(C)C)C(=O)N[C@@H](CCCNC(=N)N)C(=O)c1nc2ccc(C(=O)N[C@H](C(N)=O)C(C)C)cc2s1 (Ac-SKL[X1]V-NH2)
- Activity [1]: Non-Toxic
- IC50 (Serine protease hepsin [2]): 0.38 nM
- IC50 (Coagulation factor X): 770 nM
- inhibition (NCI-H596): Active
- inhibition [3]: Active
- t1/2 [4]: > 2.42 h
- IC50 (Prothrombin): 9000 nM
- inhibition (Serine protease hepsin [5]): Active
